Laboratory results published in ChEMBL document CHEMBL1152865, “Synthesis and antimycobacterial activities of novel 6-nitroquinolone-3-carboxylic acids” (Eur J Med Chem, 2009).
Values after ≈ are worked out from the molar mass of the structure shown.

Assays:
Mus musculus [1] = assay: Phototoxicity in Swiss albino mouse exposed to 4 hrs of 18 J/cm'2 UV light irradiation assessed as ear thickness at 140 mg/kg, po after 96 hrs; type: organism-based; parameters: dose 140 mg/kg, route oral; details: in vivo
In short: (§1)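 Female Swiss albino mice about 2 months old, 20-25 g, fasted at least 18 h, six per group. Single oral gavage of 140 mg/kg; vehicle 0.5% aqueous sodium carboxymethylcellulose at 10 ml/kg; lomefloxacin HCl 140 mg/kg as positive control. UVA for 4 h (about 18 J/cm²) from dosing. Both ears scored for erythema, edema and thickness pre-dose, at 4 h, and at about 24, 48, 72 and 96 h.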

Mus musculus [2] = assay: Phototoxicity in Swiss albino mouse exposed to 4 hrs of 18 J/cm'2 UV light irradiation assessed as erythema at 140 mg/kg, po; type: organism-based; parameters: dose 140 mg/kg, route oral; details: in vivo; in short: as §1
Mus musculus [3] = assay: Phototoxicity in Swiss albino mouse assessed as erythema at 140 mg/kg, po after 4 hrs of 18 J/cm'2 UV light irradiation; type: organism-based; parameters: dose 140 mg/kg, route oral; details: in vivo; in short: as §1
Mus musculus [4] = assay: Phototoxicity in Swiss albino mouse exposed to 4 hrs of 18 J/cm'2 UV light irradiation assessed as erythema at 140 mg/kg, po after 24 hrs; type: organism-based; parameters: dose 140 mg/kg, route oral; details: in vivo; in short: as §1
Mus musculus [5] = assay: Phototoxicity in Swiss albino mouse exposed to 4 hrs of 18 J/cm'2 UV light irradiation assessed as erythema at 140 mg/kg, po after 48 hrs; type: organism-based; parameters: dose 140 mg/kg, route oral; details: in vivo; in short: as §1
Mus musculus [6] = assay: Phototoxicity in Swiss albino mouse exposed to 4 hrs of 18 J/cm'2 UV light irradiation assessed as erythema at 140 mg/kg, po after 72 hrs; type: organism-based; parameters: dose 140 mg/kg, route oral; details: in vivo; in short: as §1
Mus musculus [7] = assay: Phototoxicity in Swiss albino mouse exposed to 4 hrs of 18 J/cm'2 UV light irradiation assessed as erythema at 140 mg/kg, po after 96 hrs; type: organism-based; parameters: dose 140 mg/kg, route oral; details: in vivo; in short: as §1
[8] = system: Mycobacterium tuberculosis; assay: Antibacterial activity against Mycobacterium tuberculosis H37Rv by agar dilution method; type: functional
In short: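 Agar dilution in Middlebrook 7H11 agar supplemented with OADC, following an approach similar to NCCLS guidance. MIC determined in duplicate.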

[9] = system: Mycolicibacterium smegmatis; assay: Antibacterial activity against Mycobacterium smegmatis ATCC 14468 by agar dilution method; type: functional
In short: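 Agar dilution on Middlebrook 7H11 agar with OADC supplement, following an NCCLS-type procedure; MIC read in duplicate.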

[10] = Cytotoxicity against african green monkey Vero cells after 72 hrs by MTT assay; type: cell-based; details: chlorocebus sabaeus
In short: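 Cells exposed to compound for 72 h; viability from cellular MTT conversion to formazan; CC50 derived.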

[11] = system: Mycobacterium tuberculosis; assay: Antimycobacterial activity against Mycobacterium tuberculosis ATCC 35801 infected in CD1 mouse assessed as bacterial load in lungs at 50 mg/kg, ip administered 10 days postinfection for 10 days measured after 35 days of infection; type: functional; details: route intraperitoneal
In short: (§2)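 Six-week-old female CD-1 mice, six per group, infected intravenously via the caudal vein with approximately 10⁷ viable M. tuberculosis ATCC 35801. Intraperitoneal treatment ran days 10–20 post-infection. At day 35, spleen and right lung were homogenized, serially 10-fold diluted and plated on 7H10 agar, incubated 37 °C, 4 weeks. Log CFU compared with vehicle-treated controls.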

[12] = system: Mycobacterium tuberculosis; assay: Antimycobacterial activity against Mycobacterium tuberculosis ATCC 35801 infected in CD1 mouse assessed as bacterial load in spleen at 50 mg/kg, ip administered 10 days postinfection for 10 days measured after 35 days of infection; type: functional; details: route intraperitoneal; in short: as §2
[13] = Inhibition of Mycobacterium smegmatis DNA gyrase assessed as inhibition of relaxed circular pUC18 supercoiling activity by agarose gel electrophoresis; parameters: species or system Mycolicibacterium smegmatis
In short: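 Gyrase purified from M. smegmatis, pre-incubated with compound in DMSO. Then 400 ng relaxed pUC18 added in 35 mM Tris-HCl pH 7.5, 5 mM MgCl2, 25 mM potassium glutamate, 2 mM spermidine, 2 mM ATP, BSA, yeast tRNA and 5% glycerol. Incubated 30 min at 37 °C; read-out by agarose gel electrophoresis. Ciprofloxacin and 5% DMSO reactions run as controls.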

Mus musculus [14] = assay: Phototoxicity in Swiss albino mouse exposed to 18 J/cm'2 UV light irradiation assessed as ear thickness at 140 mg/kg, po; type: organism-based; parameters: dose 140 mg/kg, route oral; details: in vivo; in short: as §1
Mus musculus [15] = assay: Phototoxicity in Swiss albino mouse assessed as ear thickness at 140 mg/kg, po measured after 4 hrs of 18 J/cm'2 UV light irradiation; type: organism-based; parameters: dose 140 mg/kg, route oral; details: in vivo; in short: as §1
Mus musculus [16] = assay: Phototoxicity in Swiss albino mouse exposed to 4 hrs of 18 J/cm'2 UV light irradiation assessed as ear thickness at 140 mg/kg, po after 24 hrs; type: organism-based; parameters: dose 140 mg/kg, route oral; details: in vivo; in short: as §1
Mus musculus [17] = assay: Phototoxicity in Swiss albino mouse exposed to 4 hrs of 18 J/cm'2 UV light irradiation assessed as ear thickness at 140 mg/kg, po after 48 hrs; type: organism-based; parameters: dose 140 mg/kg, route oral; details: in vivo; in short: as §1
Mus musculus [18] = assay: Phototoxicity in Swiss albino mouse exposed to 4 hrs of 18 J/cm'2 UV light irradiation assessed as ear thickness at 140 mg/kg, po after 72 hrs; type: organism-based; parameters: dose 140 mg/kg, route oral; details: in vivo; in short: as §1
[19] = system: Mycobacterium tuberculosis; assay: Antimycobacterial activity against Mycobacterium tuberculosis ATCC 35801 infected in CD1 mouse assessed as bacterial load in lungs at 25 mg/kg, ip administered 10 days postinfection for 10 days measured after 35 days of infection; type: functional; details: route intraperitoneal; in short: as §2
[20] = system: Mycobacterium tuberculosis; assay: Antimycobacterial activity against Mycobacterium tuberculosis ATCC 35801 infected in CD1 mouse assessed as bacterial load in spleen at 25 mg/kg, ip administered 10 days postinfection for 10 days measured after 35 days of infection; type: functional; details: route intraperitoneal; in short: as §2

Q: For O=C(O)c1cn(C2CC2)c2cc(N3CCN(Cc4ccc5c(c4)OCO5)CC3)c([N+](=O)[O-])cc2c1=O, which Activity (Mus musculus [1]) is on record?
A: 0.29 mm

Q: And the Activity (Mus musculus [2])?
A: Non-toxic

Q: And the Activity (Mus musculus [3])?
A: Non-toxic

Q: What about the Activity (Mus musculus [4]) of the same molecule?
A: Non-toxic

Q: And the Activity (Mus musculus [5])?
A: Non-toxic

Q: What about the Activity (Mus musculus [6]) of the same molecule?
A: Non-toxic

Q: What about the Activity (Mus musculus [7]) of the same molecule?
A: Non-toxic

Q: What about the MIC [8] of the same molecule?
A: 0.08 µM (≈ 0.0394 µg/mL)

Q: What about the MIC [9] of the same molecule?
A: 0.79 µM (≈ 0.389 µg/mL)

Q: What about the CC50 at 72 h [10] of the same molecule?
A: 127 µM

Q: And the log10cfu [11]?
A: 5.21

Q: What about the log10cfu [12] of the same molecule?
A: 4.87

Q: What about the IC50 [13] of the same molecule?
A: 30 µg/mL (≈ 60.9 µM)

Q: What about the Activity (Mus musculus [14]) of the same molecule?
A: 0.25 mm

Q: And the Activity (Mus musculus [15])?
A: 0.27 mm

Q: What about the Activity (Mus musculus [16]) of the same molecule?
A: 0.28 mm

Q: And the Activity (Mus musculus [17])?
A: 0.28 mm

Q: And the Activity (Mus musculus [18])?
A: 0.31 mm

Q: With CC1CN(c2cc3c(cc2[N+](=O)[O-])c(=O)c(C(=O)O)cn3C(C)(C)C)CC(C)O1 (stereo not drawn) as the molecule, how does the MIC [8] read?
A: 7.76 µM (≈ 3.13 µg/mL)

Q: And the MIC [9]?
A: 31 µM (≈ 12.5 µg/mL)

Q: With O=C(O)c1cn(-c2ccc(F)cc2)c2cc(N3CCSCC3)c([N+](=O)[O-])cc2c1=O as the molecule, how does the MIC [8] read?
A: 14.6 µM (≈ 6.25 µg/mL)

Q: What about the MIC [9] of the same molecule?
A: 29.1 µM (≈ 12.5 µg/mL)

Q: Which MIC [8] does the source give for CCN(CC)C(=O)C1CCCN(c2cc3c(cc2[N+](=O)[O-])c(=O)c(C(=O)O)cn3-c2ccc(F)cc2)C1 (stereo not drawn) here?
A: 6.13 µM (≈ 3.13 µg/mL)

Q: What about the MIC [9] of the same molecule?
A: 24.5 µM (≈ 12.5 µg/mL)

Q: For O=C(O)c1cn(-c2ccc(F)cc2)c2cc(N3CCC4(CC3)OCCO4)c([N+](=O)[O-])cc2c1=O, which MIC [8] is on record?
A: 6.67 µM (≈ 3.13 µg/mL)

Q: What about the MIC [9] of the same molecule?
A: 26.6 µM (≈ 12.5 µg/mL)

Q: For CCN(CC)C(=O)C1CCCN(c2cc3c(cc2[N+](=O)[O-])c(=O)c(C(=O)O)cn3C2CC2)C1 (stereo not drawn), which MIC [8] is on record?
A: 3.42 µM (≈ 1.56 µg/mL)

Q: What about the MIC [9] of the same molecule?
A: 6.86 µM (≈ 3.13 µg/mL)

Q: With CC(C)(C)n1cc(C(=O)O)c(=O)c2cc([N+](=O)[O-])c(N3CCN(Cc4ccc5c(c4)OCO5)CC3)cc21 as the molecule, how does the MIC [8] read?
A: 3.07 µM (≈ 1.56 µg/mL)

Q: What about the MIC [9] of the same molecule?
A: 24.6 µM (≈ 12.5 µg/mL)

Q: What does the source list for CC(C)(C)NC(=O)C1c2ccccc2CCN1c1cc2c(cc1[N+](=O)[O-])c(=O)c(C(=O)O)cn2C(C)(C)C (stereo not drawn)?
A: MIC [8]: 12 µM (≈ 6.25 µg/mL); MIC [9]: 24 µM (≈ 12.5 µg/mL)

Q: Which MIC [8] does the source give for O=C(O)c1cn(C2CC2)c2cc(N3CCC4(CC3)OCCO4)c([N+](=O)[O-])cc2c1=O here?
A: 3.76 µM (≈ 1.56 µg/mL)

Q: And the MIC [9]?
A: 15.1 µM (≈ 6.25 µg/mL)

Q: Which MIC [8] does the source give for CC1CN(c2cc3c(cc2[N+](=O)[O-])c(=O)c(C(=O)O)cn3C2CC2)CC(C)O1 (stereo not drawn) here?
A: 2.01 µM (≈ 0.779 µg/mL)

Q: And the MIC [9]?
A: 8.08 µM (≈ 3.13 µg/mL)

Q: For CC(C)(C)n1cc(C(=O)O)c(=O)c2cc([N+](=O)[O-])c(N3CCC(O)(c4ccc(Cl)cc4)CC3)cc21, which MIC [8] is on record?
A: 6.26 µM (≈ 3.13 µg/mL)

Q: What about the MIC [9] of the same molecule?
A: 25 µM (≈ 12.5 µg/mL)

Q: With O=C(O)c1cn(C2CC2)c2cc(N3CCC(N4CCCCC4)CC3)c([N+](=O)[O-])cc2c1=O as the molecule, how does the Activity (Mus musculus [1]) read?
A: 0.28 mm

Q: What about the Activity (Mus musculus [2]) of the same molecule?
A: Non-toxic

Q: What about the Activity (Mus musculus [3]) of the same molecule?
A: Non-toxic

Q: What about the Activity (Mus musculus [4]) of the same molecule?
A: Non-toxic

Q: And the Activity (Mus musculus [5])?
A: Non-toxic

Q: And the Activity (Mus musculus [7])?
A: Non-toxic

Q: And the MIC [8]?
A: 0.43 µM (≈ 0.189 µg/mL)

Q: And the MIC [9]?
A: 1.77 µM (≈ 0.78 µg/mL)

Q: What about the CC50 at 72 h [10] of the same molecule?
A: 142 µM

Q: And the IC50 [13]?
A: 20 µg/mL (≈ 45.4 µM)

Q: What about the Activity (Mus musculus [14]) of the same molecule?
A: 0.24 mm

Q: And the Activity (Mus musculus [15])?
A: 0.26 mm

Q: What about the Activity (Mus musculus [16]) of the same molecule?
A: 0.26 mm

Q: What about the Activity (Mus musculus [17]) of the same molecule?
A: 0.26 mm

Q: What about the Activity (Mus musculus [18]) of the same molecule?
A: 0.29 mm

Q: Which results are given for NNC(=O)c1ccncc1 [ISONIAZID]?
A: MIC [8]: 0.36 µM (≈ 0.0494 µg/mL); MIC [9]: 45.6 µM (≈ 6.25 µg/mL); CC50 at 72 h [10]: > 456 µM; log10cfu [19]: 5.86; log10cfu [20]: 4.71
